Active and inactive are the calls of the source. The calls are words filed in the database; no cut-off is given here. Where a SMILES comes first, the peptide text is derived from it. [ ]: non-standard residue; d: D form. pY = N[C@@H](Cc1ccc(OP(=O)(O)O)cc1)C(=O)O
Key:
[1] = biological target: T1, Signal transducer and activator of transcription 3 (Homo sapiens, UniProt P40763); assay: (§1) Displacement of 5-carboxyfluorescein GpYLPQTV-NH2 probe from C-terminal 6His-tagged recombinant human STAT3 (127 to 711 residues) SH2 domain extracted from Escherichia coli BL21 (DE3) assessed as inhibition of dimerization preincubated for 30 mins followed by probe addition and measured after 30 mins by fluorescence polarization assay
T1 sequence (P40763 whole entry, the tested form may be a part): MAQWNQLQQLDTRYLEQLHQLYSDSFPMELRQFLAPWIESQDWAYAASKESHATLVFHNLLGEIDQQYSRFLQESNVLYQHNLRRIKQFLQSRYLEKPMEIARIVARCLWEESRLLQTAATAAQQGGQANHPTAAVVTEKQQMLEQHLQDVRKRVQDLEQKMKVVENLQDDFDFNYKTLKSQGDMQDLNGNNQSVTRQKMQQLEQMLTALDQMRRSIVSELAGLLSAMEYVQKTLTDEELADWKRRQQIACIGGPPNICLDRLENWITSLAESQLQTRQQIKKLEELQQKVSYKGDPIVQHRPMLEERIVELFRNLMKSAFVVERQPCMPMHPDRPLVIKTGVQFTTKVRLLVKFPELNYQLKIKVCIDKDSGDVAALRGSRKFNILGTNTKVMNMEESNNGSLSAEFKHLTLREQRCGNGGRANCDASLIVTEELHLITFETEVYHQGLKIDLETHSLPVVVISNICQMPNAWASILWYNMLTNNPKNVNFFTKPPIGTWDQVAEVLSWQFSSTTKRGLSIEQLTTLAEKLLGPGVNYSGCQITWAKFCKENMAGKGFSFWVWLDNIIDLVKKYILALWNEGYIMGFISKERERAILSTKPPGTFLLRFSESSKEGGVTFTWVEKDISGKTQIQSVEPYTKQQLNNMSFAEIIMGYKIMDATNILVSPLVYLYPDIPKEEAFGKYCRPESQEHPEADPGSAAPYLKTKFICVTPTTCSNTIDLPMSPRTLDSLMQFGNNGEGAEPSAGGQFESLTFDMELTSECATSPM

[2] = biological target: T1, Signal transducer and activator of transcription 3; assay: as §1, with “for 10” for “for 30”
[3] = biological target: T1, Signal transducer and activator of transcription 3; assay: as §1, with “for 60” for “for 30”
[4] = biological target: T1, Signal transducer and activator of transcription 3; assay: (§2) Inhibition of recombinant wild type tyrosine phosphorylated C-terminal 6His tagged human STAT3 (127 to 711 residues) DNA-binding activity transfected in v-Src transformed mouse NIH3T3 cell nuclear extract preincubated for 30 mins followed by addition of radiolabeled hSIE and measured after 30 mins by EMSA analysis; format: subcellular, Nucleus
PANC-1 [5] = assay: Inhibition of STAT3/Src protein-protein interaction in human PANC-1 cells at 3 uM incubated for 8 hrs by immunoblotting analysis; format: cell-based
Procedure, shortened: (§3)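 Panc-1 pancreatic cancer cells treated 8 h; whole-cell lysates prepared, EGFR, gp130, Src or JAK2 immunoprecipitated and immunoblotted for Stat3; control cells given 0.1% DMSO; 2 independent determinations.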

[6] = biological target: Signal transducer and activator of transcription 3 (Homo sapiens, UniProt P40763, C328A); assay: as §2, with “STAT3 C328A mutant” for “STAT3”; format: subcellular, Nucleus
Sequence of Signal transducer and activator of transcription 3 (Homo sapiens, UniProt P40763, C328A) (P40763 2-770 C328A limits assumed): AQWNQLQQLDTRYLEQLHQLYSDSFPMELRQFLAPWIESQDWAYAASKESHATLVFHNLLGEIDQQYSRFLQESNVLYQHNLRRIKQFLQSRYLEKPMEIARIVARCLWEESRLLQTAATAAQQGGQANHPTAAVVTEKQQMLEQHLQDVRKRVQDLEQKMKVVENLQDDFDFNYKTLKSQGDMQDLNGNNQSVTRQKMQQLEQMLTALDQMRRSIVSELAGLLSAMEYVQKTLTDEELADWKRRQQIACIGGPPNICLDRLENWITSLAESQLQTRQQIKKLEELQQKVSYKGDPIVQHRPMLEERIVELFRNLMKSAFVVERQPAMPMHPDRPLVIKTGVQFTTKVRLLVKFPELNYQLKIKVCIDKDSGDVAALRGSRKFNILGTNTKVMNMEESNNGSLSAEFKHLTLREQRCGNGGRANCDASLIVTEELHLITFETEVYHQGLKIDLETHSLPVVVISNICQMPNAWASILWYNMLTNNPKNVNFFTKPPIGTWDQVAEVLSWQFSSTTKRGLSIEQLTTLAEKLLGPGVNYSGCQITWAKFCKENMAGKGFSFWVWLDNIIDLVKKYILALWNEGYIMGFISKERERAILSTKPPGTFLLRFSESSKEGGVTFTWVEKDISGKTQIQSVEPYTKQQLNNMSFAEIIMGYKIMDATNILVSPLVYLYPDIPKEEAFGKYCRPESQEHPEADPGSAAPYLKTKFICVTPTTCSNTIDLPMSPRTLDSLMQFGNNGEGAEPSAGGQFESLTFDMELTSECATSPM

PANC-1 [7] = assay: Inhibition of STAT3/EGFR protein-protein interaction in human PANC-1 cells at 3 uM incubated for 8 hrs by immunoblotting analysis; format: cell-based; procedure, shortened: as §3
PANC-1 [8] = assay: Inhibition of STAT3/gp130 protein-protein interaction in human PANC-1 cells at 3 uM incubated for 8 hrs by immunoblotting analysis; format: cell-based; procedure, shortened: as §3
[9] = biological target: Signal transducer and activator of transcription 3 (Homo sapiens, UniProt P40763, C542S); assay: as §2, with “STAT3 C542S mutant” for “STAT3”; format: subcellular, Nucleus
Sequence of Signal transducer and activator of transcription 3 (Homo sapiens, UniProt P40763, C542S) (P40763 2-770 C542S limits assumed): as the sequence (P40763 2-770 C328A limits assumed) above, with A327C, C541S counted along it

[10] = biological target: T1, Signal transducer and activator of transcription 3; assay: Inhibition of C-terminal 6His-tagged recombinant human STAT3 (127 to 711 residues) DNA-binding activity transfected in v-Src transformed mouse NIH3T3 cell nuclear extract preincubated for 10 mins followed by addition of radiolabeled hSIE and measured after 30 mins by EMSA analysis; format: subcellular, Nucleus
[11] = biological target: T1, Signal transducer and activator of transcription 3; assay: Inhibition of C-terminal 6His-tagged recombinant human STAT3 (127 to 711 residues) DNA-binding activity transfected in v-Src transformed mouse NIH3T3 cell nuclear extract preincubated for 60 mins followed by addition of radiolabeled hSIE and measured after 30 mins by EMSA analysis; format: subcellular, Nucleus
[12] = biological target: JAK2-STAT3 (Homo sapiens) (UniProt O60674+P40763); assay: Inhibition of STAT3/JAK2 protein-protein interaction in human PANC-1 cells at 3 uM incubated for 8 hrs by immunoblotting analysis; format: cell-based

SMILES | IC50 [1] [µM] | IC50 [2] [µM] | IC50 [3] [µM] | IC50 [4] [µM] | IC50 [6] [µM] | IC50 [9] [µM] | IC50 [10] [nM] | IC50 [11] [nM] | inhibition [12] | inhibition (PANC-1 [5]) | inhibition (PANC-1 [7]) | inhibition (PANC-1 [8])
O=C([C@H]1CCN1S(=O)(=O)c1c(F)c(F)c(F)c(F)c1F)N(Cc1ccc(C2CCCCC2)cn1)c1ccc2c(=O)[nH]ncc2c1 | > 600 | > 600 | > 600 | 4.8 | 8.8 | 5.5 | 1500 | 380 | Active | inactive | Active | Active
O=C(O)c1ccc(N(Cc2cnc(C3CCCCC3)cn2)C(=O)[C@H]2CCN2S(=O)(=O)c2c(F)c(F)c(Cl)c(F)c2F)cc1O | 186 | 190 | 181 |  |  |  |  |  |  |  |  | 
CC(C)C[C@H](NC(=O)[C@H](Cc1ccc(OP(=O)(O)O)cc1)NC(=O)CN)C(=O)N1CCC[C@H]1C(=O)N[C@@H](CCC(N)=O)C(=O)N[C@H](C(=O)N[C@H](C(=O)O)C(C)C)[C@@H](C)O (H-G[pY]LPQTV-OH) | 0.22 | 0.29 | 0.19 |  |  |  |  |  |  |  |  | 

Continued by falling IC50 [1], values first:

IC50 [1] [µM] | IC50 [2] [µM] | IC50 [3] [µM] | IC50 [4] [µM] | IC50 [6] [µM] | IC50 [9] [µM] | IC50 [10] [nM] | IC50 [11] [nM] | inhibition [12] | SMILES | inhibition (PANC-1 [5]) | inhibition (PANC-1 [7]) | inhibition (PANC-1 [8])
83.6 | 86.4 | 82.5 |  |  |  |  |  |  | Cc1ccc(S(=O)(=O)N2CC[C@@H]2C(=O)N(Cc2ccc(C3CCCCC3)cn2)c2ccc(C(=O)O)c(O)c2)cc1 |  |  | 
41.4 | 48.4 | 35.5 |  |  |  |  |  |  | CN(CC(=O)N(Cc1ccc(C2CCCCC2)cc1)c1ccc(C(=O)O)c(O)c1)S(=O)(=O)c1c(F)c(F)c(Cl)c(F)c1F |  |  | 

From ChEMBL document CHEMBL5579791, “Azetidine ring, salicylic acid, and salicylic acid bioisosteres as determinants of the binding characteristics of novel potent compounds to Stat3” (Bioorg Med Chem Lett, 2024)
